The subject of assay [1] is Candida albicans. The assay is described as follows: Antifungal activity against drug resistant Candida albicans SC5314-FR assessed as inhibition of fungal growth incubated for 24 hrs by CLSI protocol based microdilution method. In kind it is functional. In outline: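 Fluconazole-resistant strain derived from SC5314 by fluconazole exposure. Log-phase cells at 1×10^5 CFU/mL in SDB. Drug fivefold serial dilutions, 200–0.064 µg/mL final, DMSO <0.1%, triplicate wells, 200 µL. Incubated 30 °C for 24 h and read at OD630. Growth, blank and fluconazole controls included. Run three times.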

Assay [2] concerns Candida albicans. The assay is described as follows: Antifungal activity against Candida albicans SC5314 assessed as inhibition of fungal growth measured up to 48 hrs by time-killing curve analysis. In kind it is functional, organism-based. In outline:
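Log-phase cells at 1×10^5 CFU/mL in SDB, 10 mL per group. Drug at 0.27, 0.53 or 1.06 µg/mL, plus fluconazole and untreated controls. Shaken 150 r/min at 30 °C. Samples taken at 0, 4, 8, 12, 24, 36 and 48 h and read at A630, triplicate wells. Absorbance plotted against time.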

For assay [3], the system named is Candida albicans. The assay is described as follows: Antifungal activity against Candida albicans assessed as sparse distribution of fungal cells at 0.27 to 1.06 microg/ml measured after 4 to 8 hrs by inverted microscopic analysis. In kind it is functional, organism-based. The following applies: dose 0.27-1.06 µg/ml, time 4-8 hrs. In outline: (§1)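 Hyphae were induced in SD+10% FBS or in Spider medium. Log-phase cells at 1×10^5 CFU/mL final, 1 mL per well in 24-well plates, 3 wells per group. Drug at 0.27, 0.53 or 1.06 µg/mL, fluconazole, or no-drug control. Incubated at 30 °C; hyphal formation observed and photographed by inverted microscope at 4 h and 8 h.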

Assay [4] concerns Candida albicans. The assay is described as follows: Antifungal activity against Candida albicans assessed as increase in yeast fungal cells at 0.27 to 1.06 microg/ml measured after 4 to 8 hrs by inverted microscopic analysis. The following applies: dose 0.27-1.06 µg/ml, time 4-8 hrs. In kind it is functional, organism-based. In outline: as §1
Assay [5] has as its system Candida albicans. As to the kind of experiment: Antifungal activity against Candida albicans assessed as increase in pseudomycelial fungal cells at 0.27 to 1.06 microg/ml measured after 4 to 8 hrs by inverted microscopic analysis. The class given is functional, organism-based. Conditions: dose 0.27-1.06 µg/ml, time 4-8 hrs. In outline: as §1
Assay [6] deals with Candida albicans. As to the kind of experiment: Antifungal activity against Candida albicans assessed as reduction in invasion ability at 0.27 to 1.06 microg/ml measured after 4 to 8 hrs by inverted microscopic analysis. In kind it is functional, organism-based. The following applies: dose 0.27-1.06 µg/ml, time 4-8 hrs. An outline of the steps: as §1
For assay [7], the system named is Candida albicans. As to the kind of experiment: Antibiofilm activity in Candida albicans SC5314 assessed as appearance of yeast form of fungal cells at 0.27 microg/ml measured after 24 hrs by inverted microscopic analysis. The class given is functional, organism-based. The following applies: dose 0.27 µg/ml. An outline of the steps:
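Log-phase C. albicans in RPMI1640+10% FBS at 1×10^5 CFU/mL allowed to adhere in 24-well plates for 90 min at 30 °C; unattached medium removed. 1 mL medium with drug (0.27, 0.53, 1.06 µg/mL) or without drug added; 24 h at 30 °C. Biofilm stained with crystal violet 30 min, washed 3× with PBS, viewed by inverted microscope.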

The test system of assay [8] is Candida albicans. The assay is described as follows: Induction of morphological changes in Candida albicans assessed as loose distribution of cytoplasm at 0.53 microg/ml incubated for 16 to 24 hrs by transmission electron microscopic analysis. Conditions: dose 0.53 µg/ml, time 16-24 hrs. The class given is functional, organism-based. An outline of the steps:
(§2)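 C. albicans at 5×10^5 CFU/mL in SDB shaken with drug (0.27, 0.53, 1.06 µg/mL), fluconazole or no drug at 30 °C, 150 r/min, for 16-24 h. Pellets washed with PBS and fixed in cold 3% paraformaldehyde/2.5% glutaraldehyde at 4 °C, then 1% OsO4. Dehydrated in acetone and embedded in Epon-812. 60-90 nm sections stained with uranyl acetate and lead citrate, imaged by TEM.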

The subject of assay [9] is Candida albicans. The assay is described as follows: Induction of morphological changes in Candida albicans assessed as unclear cell membrane outline at 0.53 to 1.06 microg/ml incubated for 16 to 24 hrs by transmission electron microscopic analysis. The following applies: dose 0.53-1.06 µg/ml, time 16-24 hrs. In kind it is functional, organism-based. An outline of the steps: as §2

Our source for the MIC50 and Activity values is ChEMBL document CHEMBL6177924, “Synthesis and antifungal evaluation of new azole derivatives containing 1,2,3-triazole” (RSC Med Chem, 2025).

In brackets after ≈: the same amount, converted by molar mass. Activity calls are given as the source filed them. No cut-off for these calls is given here.

One may read the MIC50 as an inhibitory concentration at the 50% level, which refers to growth in some studies and to a panel of isolates in others. Regarding `O=C(Cn1cc(COC(Cn2ccnc2)c2ccc(Cl)cc2Cl)nn1)c1ccc2ccccc2c1` (centres undefined), the MIC50 in [1] worked out at 10.9 µg/mL (≈ 21.6 µM). The outcome in assay [2], in assay [3], in assay [4], in assay [5], in [7] and in [8] was Active. In [9], the result was Active. Moreover, the Activity entry in assay [6] is “Active; Better Than That Of Fluconazole Group”.
